In brackets after ≈: the same amount, converted by molar mass. Activity calls are given as the source filed them. The calls are words filed in the database; no cut-off is given here.
Key:
[1] = system: Staphylococcus aureus; test: Antibacterial activity against methicillin-resistant Staphylococcus aureus ATCC 33591 incubated for 18 hrs by dilution antimicrobial susceptibility test; settings: ATCC 33591, 18 h
[2] = system: Escherichia coli; test: Antibacterial activity against Escherichia coli ATCC 25922 at 256 ug/ml incubated for 18 hrs by dilution antimicrobial susceptibility test; assay type: functional, organism-based
In short: (§1)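 Dilution susceptibility test for aerobic bacteria. Compounds in DMSO, serially diluted to 10 concentrations (0.5–256 μg/mL), tested in triplicate. Positive controls were vancomycin for MRSA ATCC 33591 and gentamicin for E. coli ATCC 25922. Each plate carried six untreated media controls. Incubation was 35 °C for 18 h. MIC was read as the lowest concentration with no visible bacterial growth.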

[3] = system: Staphylococcus aureus; test: Antibacterial activity against methicillin-resistant Staphylococcus aureus ATCC 33591 at 256 ug/ml incubated for 18 hrs by dilution antimicrobial susceptibility test
[4] = system: Escherichia coli; test: Antibacterial activity against Escherichia coli ATCC 25922 incubated for 18 hrs by dilution antimicrobial susceptibility test; assay type: functional
In short: as §1

With CN[C@H](CC(C)C)C(=O)N[C@H]1C(=O)N[C@@H](CC(N)=O)C(=O)N[C@H]2C(=O)N[C@H]3C(=O)N[C@H](C(=O)N[C@H](C(=O)O)c4cc(O)cc(O)c4-c4cc3ccc4O)[C@H](O)c3ccc(c(Cl)c3)Oc3cc2cc(c3O[C@@H]2O[C@H](CO)[C@@H](O)[C@H](O)[C@H]2O[C@H]2C[C@](C)(N)[C@H](O)[C@H](C)O2)Oc2ccc(cc2Cl)[C@H]1O [VANCOMYCIN] the MIC [1] was 0.25 µg/mL (≈ 0.173 µM).

C[C@@H]1O[C@@H](O)C[C@@](C)(N)[C@H]1O[C@H]1CC[C@H](OC(=O)c2ccc[nH]2)[C@@H](C)O1 was tested, and the Activity [2] was “inactive” and the Activity [3] was “inactive”.

For C[C@@H]1O[C@H](O[C@H]2CC[C@H](O)O[C@@H]2C)C[C@@](C)(N)[C@H]1O[C@H]1CC[C@H](OC(=O)c2cc(Cl)c[nH]2)[C@@H](C)O1, the Activity [2] was “inactive” and the Activity [3] was “inactive”.

Work on C[C@@H]1O[C@@H](O)C[C@@](C)(N)[C@H]1O[C@H]1CC[C@H](OC(=O)c2cc(Br)c[nH]2)[C@@H](C)O1 yielded an MIC ([4]; ATCC 25922, 18 h) of 64 µg/mL (≈ 143 µM) and an MIC [1] of 32 µg/mL (≈ 71.5 µM).

In the case of C[C@@H]1O[C@H](O)C[C@@](C)(NC(=O)CCC(=O)O)[C@H]1O[C@@H]1C[C@@](C)(N)[C@@H](O[C@H]2CC[C@H](OC(=O)c3cc(Cl)c[nH]3)[C@@H](C)O2)[C@H](C)O1, the Activity [2] is reported as “inactive” and the Activity [3] is reported as “inactive”.

GENTAMICIN gave an MIC [4] of 4 µg/mL.

With C[C@@H]1O[C@@H](O)C[C@@](C)(N)[C@H]1O[C@H]1CC[C@H](OC(=O)c2cc(Cl)c[nH]2)[C@@H](C)O1 the MIC ([4]; ATCC 25922, 18 h) was 64 µg/mL (≈ 159 µM) and the MIC [1] was 32 µg/mL (≈ 79.4 µM).

Reference: ChEMBL document CHEMBL4414668, “Phallusialides A-E, Pyrrole-Derived Alkaloids Discovered from a Marine-Derived Micromonospora sp. Bacterium Using MS-Based Metabolomics Approaches” (2019)
